Data as given in ChEMBL document CHEMBL1221337, “The unsaturated acyclic nucleoside analogues bearing a sterically constrained (Z)-4'-benzamido-2'-butenyl moiety: Synthesis, X-ray crystal structure study, cytostatic and antiviral activity evaluations” (Bioorg Med Chem, 2010).
The source made the active and inactive calls. No cut-off for these calls is given here.

Assays:
HEp-2 = experiment: Cytotoxicity against human Hep2 cells after 72 hrs by MTT assay; type: functional, cell-based; conditions: HEp-2, 72 h
In short: (§1)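 Adherent cells were plated at 3000–6000 cells/well on day 0, according to doubling time. Compound was added as five 10-fold dilutions (1 × 10⁻⁸–1 × 10⁻⁴ M), with DMSO ≤0.1%, and incubated 72 h. Read-out was MTT absorbance converted to percentage growth versus untreated wells on the same plate. IC50 was obtained by linear regression between bracketing concentrations; the highest concentration was reported as ">" if not reached. Quadruplicates, three experiments.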

Influenza A virus = experiment: Antiviral activity against influenza A virus H1N1; H3N2 infected in MDCK cells assessed as inhibition of virus-induced cytopathicity; type: functional, organism-based
In short: (§2)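 MDCK cells, nearly confluent in microtiter plates, were infected with 100 CCID50 per well. After 1 h adsorption, the inoculum was washed off. Cells were incubated with graded compound concentrations (200, 40, 8…). Cytopathicity was recorded at completion in untreated infected controls.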

MDCK = experiment: Cytotoxicity against MDCK cells assessed as cell viability after 3 days by coulter counting; type: cell-based, Canis lupus familiaris; conditions: dog, 72 h
Punta Toro virus = experiment: Antiviral activity against Punta Toro virus infected in Vero cells assessed as inhibition of virus-induced cytopathicity; type: functional, organism-based
In short: (§3)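 Confluent cell monolayers in 96-well plates were inoculated with 100 CCID50 of virus. After 1 h adsorption, residual virus was removed. Cultures were then incubated with test compound at varying concentrations (200, 40, 8... µM). Viral cytopathicity was scored once it reached completion in untreated infected controls. Host cells: HEL for HSV-1 KOS and HSV-2 G; Vero for the Vero lines; HeLa for the HeLa lines.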

[1] = Cytotoxicity against human WI38 cells after 72 hrs by MTT assay; type: cell-based; conditions: WI-38, 72 h; in short: as §1
[2] = system: Mammalian orthoreovirus 1; experiment: Antiviral activity against Reovirus 1 infected in Vero cells assessed as inhibition of virus-induced cytopathicity; type: functional, organism-based; in short: as §3
Vero = experiment: Cytotoxicity against african green monkey Vero cells assessed as cell viability after 3 days by coulter counting; type: cell-based; conditions: chlorocebus sabaeus, 72 h
MIA PaCa-2 = experiment: Cytotoxicity against human MIAPaCa2 cells after 72 hrs by MTT assay; type: functional, cell-based; conditions: MIA PaCa-2, 72 h; in short: as §1
SW-620 = experiment: Cytotoxicity against human SW620 cells after 72 hrs by MTT assay; type: functional, cell-based; conditions: SW-620, 72 h; in short: as §1
Vaccinia virus = experiment: Antiviral activity against Vaccinia virus infected in HEL cells assessed as inhibition of virus-induced cytopathicity; type: functional, organism-based; conditions: Orthopoxvirus vaccinia
[3] = system: Respiratory syncytial virus; experiment: Antiviral activity against Respiratory syncytial virus infected in human HeLa cells assessed as inhibition of virus-induced cytopathicity; type: functional, organism-based; in short: as §3
Human respirovirus 3 = experiment: Antiviral activity against Parainfluenza 3 infected in Vero cells assessed as inhibition of virus-induced cytopathicity; type: functional, organism-based; in short: as §3
Sindbis virus = experiment: Antiviral activity against Sindbis virus infected in Vero cells assessed as inhibition of virus-induced cytopathicity; type: functional, organism-based; in short: as §3
[4] = system: Vesicular stomatitis virus; experiment: Antiviral activity against Vesicular stomatitis virus infected in HEL cells assessed as inhibition of virus-induced cytopathicity; type: functional, organism-based
Human alphaherpesvirus 1 = experiment: Antiviral activity against HSV1 KOS infected in HEL cells assessed as inhibition of virus-induced cytopathicity; type: functional, organism-based; in short: as §3
HeLa [5] = experiment: Cytotoxicity against human HeLa cells assessed as cell viability after 3 days by coulter counting; type: cell-based; conditions: 72 h
MCF7 = experiment: Cytotoxicity against human MCF7 cells after 72 hrs by MTT assay; type: functional, cell-based; conditions: MCF7, 72 h; in short: as §1
Coxsackievirus B4 [6] = experiment: Antiviral activity against Coxsackievirus B4 infected in Vero cells assessed as inhibition of virus-induced cytopathicity; type: functional, organism-based; in short: as §3
HEL = experiment: Cytotoxicity against HEL cells assessed as cell viability after 3 days by coulter counting; type: cell-based; conditions: human, 72 h
In short: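 HEL cells were seeded at 5 × 10³ cells/well and allowed to proliferate 24 h. Medium with test compound at different concentrations was then added, and cells were incubated 3 days at 37 °C. Cell number was counted by Coulter counter. CC50 (50% reduction in cell number versus untreated controls) was read from plots of cell number (% of control) against concentration.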

Human alphaherpesvirus 2 = experiment: Antiviral activity against HSV2 G infected in HEL cells assessed as inhibition of virus-induced cytopathicity; type: functional, organism-based; conditions: strain G; in short: as §3
[7] = system: Vesicular stomatitis virus; experiment: Antiviral activity against Vesicular stomatitis virus infected in human HeLa cells assessed as inhibition of virus-induced cytopathicity; type: functional, organism-based
In short: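 Confluent HeLa cultures were infected with 100 CCID50 of virus. Unadsorbed virus was removed after 1 h, and compound was added at serial concentrations (200, 40, 8…). Viral cytopathic effect was read when untreated virus-infected control wells reached full cytopathicity.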

Coxsackievirus B4 [8] = experiment: Antiviral activity against Coxsackievirus B4 infected in human HeLa cells assessed as inhibition of virus-induced cytopathicity; type: functional, organism-based; in short: as §3
Influenza B virus = experiment: Antiviral activity against influenza B virus infected in MDCK cells assessed as inhibition of virus-induced cytopathicity; type: functional, organism-based; in short: as §2
SK-BR-3 = experiment: Cytotoxicity against human SK-BR-3 cells after 72 hrs by MTT assay; type: functional, cell-based; conditions: SK-BR-3, 72 h; in short: as §1
HeLa [9] = experiment: Cytotoxicity against human HeLa cells after 72 hrs by MTT assay; type: functional, cell-based; in short: as §1

Row | Compound | IC50 (HEp-2) | inhibition (Influenza A virus) | Activity (MDCK) | inhibition (Punta Toro virus) | IC50 [1] | inhibition [2] | Activity (Vero) | IC50 (MIA PaCa-2) | IC50 (SW-620) | inhibition (Vaccinia virus) | inhibition [3] | inhibition (Human respirovirus 3) | inhibition (Sindbis virus) | inhibition [4] | inhibition (Human alphaherpesvirus 1) | Activity (HeLa [5]) | IC50 (MCF7) | inhibition (Coxsackievirus B4 [6]) | Activity (HEL) | inhibition (Human alphaherpesvirus 2) | other results
1 | O=C(NC/C=C\Cn1ccc(=O)[nH]c1=O)c1ccccc1 | > 100 µM | inactive | Non-toxic | inactive | 6.6 µM | inactive | Non-toxic | > 100 µM | > 100 µM | inactive | inactive | inactive | inactive | inactive | inactive | Non-toxic | > 100 µM | inactive | Non-toxic | inactive | inhibition [7]: inactive; inhibition (Coxsackievirus B4 [8]): inactive; inhibition (Influenza B virus): inactive; IC50 (SK-BR-3): > 100 µM; IC50 (HeLa [9]): 4.9 µM
2 | O=C(NC/C=C\Cn1cc(C(F)(F)F)c(=O)[nH]c1=O)c1ccccc1 | > 100 µM | inactive | Non-toxic | inactive | > 100 µM | inactive | Non-toxic | > 100 µM | > 100 µM | inactive | inactive | inactive | inactive | inactive | inactive | Non-toxic | > 100 µM | inactive | Non-toxic | inactive | inhibition [7]: inactive; inhibition (Coxsackievirus B4 [8]): inactive; inhibition (Influenza B virus): inactive; IC50 (SK-BR-3): > 100 µM; IC50 (HeLa [9]): > 100 µM
3 | Nc1nc(=O)n(C/C=C\CNC(=O)c2ccccc2)cc1F | > 100 µM | inactive | Non-toxic | inactive | 50.2 µM | inactive | Non-toxic | > 100 µM | > 100 µM | inactive | inactive | inactive | inactive | inactive | inactive | Non-toxic | 34.4 µM | inactive | Non-toxic | inactive | inhibition [7]: inactive; inhibition (Coxsackievirus B4 [8]): inactive; inhibition (Influenza B virus): inactive; IC50 (SK-BR-3): > 100 µM; IC50 (HeLa [9]): 71.9 µM
